According to ChEMBL document CHEMBL1157852, “Modulation of doxorubicin activity in cancer cells by conjugation with fatty acyl and terpenyl hydrazones” (Eur J Med Chem, 2010):
Active and inactive are the calls of the source. The calls are words filed in the database; no cut-off is given here.

Legend:
[1] = tested on: HL-60; test: Cytotoxicity against human HL60 cells after 72 hrs by MTT assay; format: functional, cell-based; settings: HL-60, 72 h
Outline: (§1)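 MTT assay. Cells seeded and cultured 24 h, then exposed to compound for 24, 48 or 72 h. MTT added to a final 0.05% (HL-60, 518A2) or 0.1% (KB-V1, MCF-7) for 2 h. Formazan dissolved in 10% SDS/DMSO with 0.6% acetic acid; absorbance read at 570 nm against 630 nm background. Viability taken relative to untreated controls (100%). IC50 from concentration-response curves, mean ± SD of four independent experiments.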

[2] = Cytotoxicity against human vinblastine-resistant KBV1 cells after 72 hrs by MTT assay in presence of 24 mM ABC transporter inhibitor verapamil hydrochloride; format: functional, cell-based; settings: KB-V1, 72 h, in the assay text read “24 uM” for “24 mM”
Outline: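 MTT viability assay on P-gp-overexpressing KB-V1/Vbl cells with 24 µM verapamil hydrochloride added before the compound; 72 h exposure. Formazan read at 570/630 nm relative to untreated controls. IC50 from concentration-response curves, mean ± SD of four independent experiments.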

[3] = tested on: HL-60; test: Induction of apoptosis in human HL60 cells assessed as appearance of intact mitochondria in cytosol at 5 uM after 6 hrs using JC1 dye relative to control; format: functional
Outline: (§2)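 Mitochondrial membrane potential measured with JC-1. Cells exposed to 5 µM compound for 6 or 18 h, pelleted at 400 g, stained with 0.2× JC-1 at 37 °C for 15 min (HL-60) or 35 min (518A2), washed and resuspended in PBS. Red fluorescence (ex 585/em 590 nm) and green (ex 510/em 527 nm) read; red/green ratio relative to untreated controls (100%). Mean ± SD, four independent experiments.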

[4] = tested on: 518A2; test: Induction of apoptosis in human 518A2 cells assessed as increase of caspase 8 activity at 5 uM after 1 to 24 hrs by luminometric assay; format: functional, cell-based
Outline: (§3)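 HL-60 and 518A2 cells treated with 5 µM compound and sampled at intervals from 1 to 24 h. Lysed in 50 mM Tris-HCl pH 7.4, 150 mM NaCl, 1% Triton X-100 with protease inhibitors for 15 min at 4 °C, spun at 800 g. Protein measured by Bradford. Caspase-3/7, -8 and -9 activities read with luminogenic peptide substrates; reported as relative luminescence.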

[5] = tested on: 518A2; test: Induction of apoptosis in human 518A2 cells assessed as appearance of intact mitochondria in cytosol at 5 uM after 6 hrs using JC1 dye relative to control; format: functional; outline: as §2
[6] = tested on: HL-60; test: Induction of apoptosis in human HL60 cells assessed as DNA ladder formation at 5 uM after 24 hrs by agarose gel electrophoresis; format: functional, cell-based
Outline: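 HL-60 cells incubated with 5 µM compound for 24 h, then examined for DNA ladder patterns.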

[7] = Cytotoxicity against human vinblastine-resistant KBV1 cells after 48 hrs by MTT assay; format: functional, cell-based; settings: KB-V1, 48 h; outline: as §1
[8] = tested on: 518A2; test: Induction of apoptosis in human 518A2 cells assessed as increase of ratio of Bax to Bcl-2 mRNA expression at 5 uM after 6 to 18 hrs by RT-PCR analysis; format: functional, cell-based
Outline: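 518A2 cells exposed to 5 µM compound for 6 h or 18 h. bax and bcl-2 mRNA quantified by real-time PCR, normalised to GAPDH, and expressed as the bax/bcl-2 ratio.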

[9] = tested on: HL-60; test: Induction of apoptosis in human HL60 cells assessed as increase of caspase 8 activity at 5 uM after 1 to 24 hrs by luminometric assay; format: functional, cell-based; outline: as §3
[10] = tested on: MCF7; test: Cytotoxicity against human topotecan-resistant MCF7 cells after 72 hrs by MTT assay in presence of […] BCRP inhibitor fumitremorgin C; format: functional, cell-based; settings: MCF7, 72 h
Outline: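 MCF-7/Topo cells grown in E-MEM with 2.2 g/L NaHCO₃, 110 mg/L sodium pyruvate and 5% FCS. Cells were seeded, cultured 24 h, given fumitremorgin C, then exposed to compound for 72 h. MTT was added (final 0.1%) for 2 h, medium discarded, and formazan dissolved in 10% SDS/DMSO with 0.6% acetic acid. A570 (630 background) read versus untreated controls; IC50 from concentration-response curves; four independent experiments, mean ± SD.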

[11] = Cytotoxicity against human 518A2 cells assessed as increase in ROS production at 5 uM after 72 hrs by NBT reduction assay relative to control; format: functional
Outline: (§4)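 NBT assay. HL-60 cells (0.5×10⁶/mL) or trypsinised 518A2 cells (5×10⁴/mL) pre-incubated 24 h at 37 °C, then given compound at a final 5 µM for 24 or 72 h. Medium removed; cells incubated with 0.1% NBT for 1 h (HL-60) or 4 h (518A2). Diformazan dissolved in 2 M KOH/DMSO; A630 read against 405 nm. Given as % of untreated controls; double quadruplicates.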

[12] = tested on: HL-60; test: Cytotoxicity against human HL60 cells after 48 hrs by MTT assay; format: functional, cell-based; settings: HL-60, 48 h; outline: as §1
[13] = Cytotoxicity against human 518A2 cells after 72 hrs by MTT assay; format: functional, cell-based; settings: 518A2, 72 h; outline: as §1
[14] = tested on: HL-60; test: Cytotoxicity against human HL60 cells after 24 hrs by MTT assay; format: functional, cell-based; settings: HL-60, 24 h; outline: as §1
[15] = tested on: HL-60; test: Cytotoxicity against human HL60 cells assessed as increase in ROS production at 5 uM after 72 hrs by NBT reduction assay relative to control; format: functional; outline: as §4
[16] = tested on: MCF7; test: Cytotoxicity against human topotecan-resistant MCF7 cells after 72 hrs by MTT assay; format: functional, cell-based; settings: MCF7, 72 h; outline: as §1
[17] = tested on: 518A2; test: Induction of apoptosis in human 518A2 cells assessed as appearance of intact mitochondria in cytosol at 5 uM after 18 hrs using JC1 dye relative to control; format: functional; outline: as §2
[18] = tested on: MCF7; test: Cytotoxicity against human topotecan-resistant MCF7 cells after 24 hrs by MTT assay; format: functional, cell-based; settings: MCF7, 24 h; outline: as §1
[19] = Cytotoxicity against human 518A2 cells assessed as increase in ROS production at 5 uM after 24 hrs by NBT reduction assay relative to control; format: functional; outline: as §4
[20] = Cytotoxicity against human 518A2 cells after 24 hrs by MTT assay; format: functional, cell-based; settings: 518A2, 24 h; outline: as §1
[21] = Cytotoxicity against human vinblastine-resistant KBV1 cells after 24 hrs by MTT assay; format: functional, cell-based; settings: KB-V1, 24 h; outline: as §1
[22] = tested on: 518A2; test: Induction of apoptosis in human 518A2 cells assessed as increase of caspase 9 activity at 5 uM after 2 hrs by luminometric assay; format: functional, cell-based; outline: as §3
[23] = tested on: HL-60; test: Cytotoxicity against human HL60 cells assessed as increase in ROS production at 5 uM after 24 hrs by NBT reduction assay relative to control; format: functional; outline: as §4
[24] = tested on: MCF7; test: Cytotoxicity against human topotecan-resistant MCF7 cells after 48 hrs by MTT assay; format: functional, cell-based; settings: MCF7, 48 h; outline: as §1
[25] = Ratio of IC50 for human vinblastine-resistant KBV1 cells in presence of […] ABC transporter inhibitor verapamil hydrochloride to IC50 for human vinblastine-resistant KBV1 cells; format: functional
Outline: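 MTT assay in P-gp-overexpressing KB-V1/Vbl cells grown in D-MEM with 10% FCS and antibiotics. Cells were seeded and cultured 24 h, verapamil hydrochloride was optionally added, and compound exposure ran 24, 48 or 72 h. MTT was added to 0.1% final for 2 h. After the medium was discarded, formazan was dissolved in 10% SDS/DMSO with 0.6% acetic acid and read at 570 nm (630 nm background). IC50 came from concentration-response curves, four independent experiments, and the ratio is IC50 with inhibitor over IC50 without.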

[26] = tested on: HL-60; test: Induction of apoptosis in human HL60 cells assessed as appearance of intact mitochondria in cytosol at 5 uM after 18 hrs using JC1 dye relative to control; format: functional; outline: as §2
[27] = tested on: 518A2; test: Induction of apoptosis in human 518A2 cells assessed as increase of caspase 3 activity at 5 uM after 1 to 24 hrs by luminometric assay; format: functional, cell-based; outline: as §3
[28] = Cytotoxicity against human 518A2 cells after 48 hrs by MTT assay; format: functional, cell-based; settings: 518A2, 48 h; outline: as §1
[29] = tested on: 518A2; test: Induction of apoptosis in human 518A2 cells assessed as increase of caspase 9 activity at 5 uM after 1 to 24 hrs by luminometric assay; format: functional, cell-based; outline: as §3
[30] = tested on: HL-60; test: Induction of apoptosis in human HL60 cells assessed as increase of caspase 9 activity at 5 uM after 1 to 24 hrs by luminometric assay; format: functional, cell-based
Outline: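 HL-60 leukaemia cells were treated with test compound and sampled at intervals from 1 to 24 h. Protein was measured by Bradford. Caspase-9 (Caspase-Glo 8 for line 1) was read from a luminogenic peptide substrate as relative luminescence.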

[31] = Cytotoxicity against human vinblastine-resistant KBV1 cells after 72 hrs by MTT assay; format: functional, cell-based; settings: KB-V1, 72 h; outline: as §1
[32] = tested on: HL-60; test: Induction of apoptosis in human HL60 cells assessed as increase of caspase 3 activity at 5 uM after 1 to 24 hrs by luminometric assay; format: functional, cell-based; outline: as §3

`CCCCCCCCCCCCCCCCC(=O)N/N=C(\CO)[C@]1(O)Cc2c(O)c3c(c(O)c2[C@@H](O[C@H]2C[C@H](N)[C@H](O)[C@H](C)O2)C1)C(=O)c1c(OC)cccc1C3=O.Cl` [DOXORUBICIN HEPTADECANOYL HYDRAZONE] showed an IC50 [1] of 0.28 µM, an IC50 [2] of 3.7 µM and an Activity [3] of 94%. The Activity [4] was “Active”, the Activity [5] was 113% and the Activity [6] was “Active”. For the same compound, the IC50 [7] was 10.7 µM, the Activity [8] was “Active” and the Activity [9] was “Active”. It also gave an IC50 [10] of 0.17 µM, an Activity [11] of 71.2% and an IC50 [12] of 0.86 µM. It also gave an IC50 [13] of 0.11 µM, an IC50 [14] of 1.4 µM and an Activity [15] of 3.4%. The IC50 [16] was 3 µM, the Activity [17] was 80% and the IC50 [18] was 5.9 µM. It also gave an Activity [19] of 6.6%, an IC50 [20] of 0.76 µM and an IC50 [21] of 42.9 µM. The Activity [22] was “Active”, the Activity [23] was 2.8% and the IC50 [24] was 3.2 µM. For the same compound, the “Ratio IC50” value [25] was 0.74, the Activity [26] was 59% and the Activity [27] was “Active”. For the same compound, the IC50 [28] was 0.35 µM, the Activity [29] was “Active” and the Activity [30] was “Active”. The IC50 [31] was 5.1 µM and the Activity [32] was “Active”.
